≈ marks a conversion by molar mass, not a printed value.
Key:
[1] = system: A549; test: % inhibition against A549 cells (lung cancer) at 0.04 ug/mL; assay type: functional; settings: Homo sapiens
[2] = system: A549; test: % inhibition against A549 cells (lung cancer) at 0.4 ug/mL; assay type: functional; settings: Homo sapiens
[3] = system: A549; test: % inhibition against A549 cells (lung cancer) at 4 ug/mL; assay type: functional; settings: Homo sapiens
[4] = system: CAKI-1; test: % inhibition against CAKI-1 cells(renal carcinoma) at 0.04 ug/mL.; assay type: functional; settings: Homo sapiens
[5] = system: CAKI-1; test: % inhibition against CAKI-1 cells(renal carcinoma) at 0.4 ug/mL.; assay type: functional; settings: Homo sapiens
[6] = system: CAKI-1; test: % inhibition against CAKI-1 cells(renal carcinoma) at 4 ug/mL.; assay type: functional; settings: Homo sapiens
[7] = system: Human betaherpesvirus 5; test: Inhibitory activity against human cytomegalovirus (HCMV); assay type: functional; settings: for IC50: read-out: ID50 (the source's name)
Summary of the method: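 Confluent HEL fibroblasts infected with Towne strain CMV at 1–2 PFU/cell, with or without a drug dilution series. Antiviral effect read either as extracellular virus yield (day-6 supernatant titred by plaque assay on HEL, counted at 2 weeks) or as viral DNA by 32P-CMV-probe dot hybridization with scintillation counting of dots.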

[8] = system: Human alphaherpesvirus 1; test: Minimum inhibitory concentration against herpesvirus simplex 1; assay type: functional
Summary of the method: (§1)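 Plaque elimination in pre-formed confluent Vero monolayers, HSV-1 strain KOS or HSV-2 strain 186, ~100 PFU inoculum for 30 min. Overlay medium had 0.5% calf serum, 1% carboxymethylcellulose and drug dilutions. Crystal violet fix/stain at 2 days; macroscopic plaques scored. ED100 = dilution fully eliminating plaques without monolayer toxicity. MIC = lowest dilution reducing plaque size/number. Repeated at least twice.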

[9] = system: Human alphaherpesvirus 2; test: Minimum inhibitory concentration against herpesvirus simplex 2; assay type: functional; summary of the method: as §1
[10] = system: Human alphaherpesvirus 1; test: Effective dose required to inhibit 100% against herpesvirus simplex 1; assay type: functional; summary of the method: as §1
[11] = system: Human alphaherpesvirus 2; test: Effective dose required to inhibit 100% against herpesvirus simplex 2; assay type: functional; summary of the method: as §1
[12] = % inhibition against KB cells (nasopharyngeal carcinoma) at 0.04 ug/mL; assay type: functional; settings: Homo sapiens
[13] = % inhibition against KB cells (nasopharyngeal carcinoma) at 0.4 ug/mL; assay type: functional; settings: Homo sapiens
[14] = % inhibition against KB cells (nasopharyngeal carcinoma) at 4 ug/mL; assay type: functional; settings: Homo sapiens
[15] = system: MCF7; test: % inhibition against MCF-7 cells (breast cancer) at 0.04 ug/mL; assay type: functional; settings: Homo sapiens
[16] = system: MCF7; test: % inhibition against MCF-7 cells (breast cancer) at 0.4 ug/mL; assay type: functional; settings: Homo sapiens
[17] = system: MCF7; test: % inhibition against MCF-7 cells (breast cancer) at 4 ug/mL; assay type: functional; settings: Homo sapiens
[18] = system: Vero; test: Effective dose required to inhibit 25% of cell growth (Herpesvirus activity); assay type: functional, Chlorocebus sabaeus
Summary of the method: (§2)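 Cells seeded at 50 000 cells/mL with a drug dilution series, exposed 2 days; cell number by sulforhodamine B staining. ED25 interpolated from dose–response as the concentration cutting absorbency by 25%. MIC = lowest dilution giving detectable growth inhibition. Triplicate wells; absorbency within 5%, ED25 within 30% across independent tests.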

[19] = system: Vero; test: Minimum inhibitory concentration for cell growth inhibition (Herpesvirus activity); assay type: functional; settings: Chlorocebus sabaeus; summary of the method: as §2
[20] = system: A549; test: GI values against A549 cells (lung cancer); assay type: functional; settings: Homo sapiens
[21] = system: CAKI-1; test: GI values against CAKI-1 cells(renal carcinoma); assay type: functional; settings: Homo sapiens
[22] = GI values against KB cells (nasopharyngeal carcinoma); assay type: functional; settings: Homo sapiens
[23] = system: HEL; test: Inhibitory activity against HEL cells; assay type: functional; settings: Homo sapiens, read-out: ED50 (the source's name)
Summary of the method: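 Human embryonic lung fibroblasts in MEM/10% FBS, 6% CO2, seeded at 50 000 cells/mL with a drug dilution series. Exposure 15 days; viability and cell counts by trypan blue. ED50 (50% growth reduction versus untreated cells) interpolated from dose–response data.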

[24] = Selectivity index (ED50/ID50) value of the compound; assay type: functional
Summary of the method: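 Ratio of ED50 for growing HEL cells (15-day trypan blue count) to ID50 against Towne strain CMV in HEL fibroblasts.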

[25] = organism: Homo sapiens; test: Cytotoxicity against HEL cells

SMILES | inhibition at 0.04 µg/mL [1] | inhibition at 0.4 µg/mL [2] | inhibition at 4 µg/mL [3] | inhibition at 0.04 µg/mL [4] | inhibition at 0.4 µg/mL [5] | inhibition at 4 µg/mL [6] | ID90 [7] | IC50 [7] | inhibition at 0.04 µg/mL [12] | inhibition at 0.4 µg/mL [13] | inhibition at 4 µg/mL [14] | inhibition at 0.04 µg/mL [15] | inhibition at 0.4 µg/mL [16] | inhibition at 4 µg/mL [17] | GI50 [20] | GI50 [21] | GI50 [22] | EC50 [23] | SI [24] | further results
COc1cc([C@@H]2c3cc4c(cc3[C@H](O)[C@H]3COC(=O)[C@]23F)OCO4)cc(OC)c1OC | 59.4% | 69.6% | 73.1% | 18.1% | 39.7% | 40.5% | >5000 nM | > 5000 nM | 53.3% | 72% | 87.4% | 34.2% | 48% | 51% | 3980 nM | > 10000 nM | 31.6 nM |  |  | MIC [8]: 1 µM (≈ 0.432 µg/mL); MIC [9]: 0.1 µM (≈ 0.0432 µg/mL); ED100 [10]: 10 µM; ED100 [11]: 1000 nM; ED25 [18]: 1000 nM; MIC [19]: 0.8 µM (≈ 0.346 µg/mL)
COc1cc([C@@H]2c3cc4c(cc3[C@@H](Nc3ccc5c(c3)OCCC5=O)[C@H]3COC(=O)[C@H]23)OCO4)cc(OC)c1O |  |  |  |  |  |  |  |  |  |  |  |  |  |  | 100 nM | 126 nM | 631 nM |  |  | 
COc1cc([C@@H]2c3cc4c(cc3[C@H](O)[C@H]3COC(=O)[C@H]23)OCO4)cc(OC)c1OC [PODOFILOX] |  |  |  |  |  |  |  | < 100 nM |  |  |  |  |  |  | 7.94 nM | 100 nM |  |  |  | MIC [8]: 0.01 µM (≈ 0.00414 µg/mL); MIC [9]: 0.01 µM (≈ 0.00414 µg/mL); ED100 [10]: 0.05 µM; ED100 [11]: 100 nM; ED25 [18]: 20 nM; MIC [19]: 0.008 µM (≈ 0.00332 µg/mL)
COc1cc([C@@H]2c3cc4c(cc3[C@@H](Nc3ccc(N)cc3)[C@H]3COC(=O)[C@]23F)OCO4)cc(OC)c1O | 0% | 7.7% | 51% | 0% | 2.5% | 38% | 5020 nM | 2540 nM | 0% | 7.5% | 61.5% | 0% | 5.8% | 48.1% | 3980 nM | > 10000 nM | 3980 nM | 7500 nM | 3 | 
COc1cc([C@@H]2c3cc4c(cc3[C@@H](Nc3ccc(N)cc3)[C@H]3COC(=O)[C@H]23)OCO4)cc(OC)c1O |  |  |  |  |  |  |  | 1250 nM |  |  |  |  |  |  | 316 nM | 316 nM | 794 nM |  |  | 
COc1cc([C@@H]2c3cc4c(cc3[C@@H](Nc3ccc(C#N)cc3)[C@H]3COC(=O)[C@]23F)OCO4)cc(OC)c1O | 11.1% | 11.9% | 52.5% | 7.9% | 9.5% | 28.4% | 4290 nM | 760 nM | 5% | 4.2% | 30.5% | 7.7% | 8.2% | 45.8% |  |  |  | 8430 nM | 11.1 | 
COc1cc([C@@H]2c3cc4c(cc3[C@@H](Nc3ccc([N+](=O)[O-])cc3)[C@H]3COC(=O)[C@H]23)OCO4)cc(OC)c1O |  |  |  |  |  |  |  | 350 nM |  |  |  |  |  |  | 158 nM | 158 nM | 501 nM |  |  | 
COc1cc([C@@H]2c3cc4c(cc3[C@@H](Nc3ccc([N+](=O)[O-])cc3)[C@H]3COC(=O)[C@]23F)OCO4)cc(OC)c1O | 0% | 6.5% | 51.8% | 0.8% | 2.6% | 21.9% | 4600 nM | 1450 nM | 0% | 3.8% | 41.6% | 0.9% | 7.3% | 42.1% | 3980 nM | > 10000 nM | > 10000 nM | 6090 nM | 4.2 | 
COc1cc([C@@H]2c3cc4c(cc3[C@H](O[Si](C)(C)C(C)(C)C)[C@H]3COC(=O)[C@]23F)OCO4)cc(OC)c1OC |  |  |  |  |  |  |  |  |  |  |  |  |  |  |  |  |  |  |  | ED25 [18]: 25000 nM; MIC [19]: 6 µM (≈ 3.28 µg/mL)
COc1cc([C@@H]2c3cc4c(cc3[C@H](O[Si](C)(C)C(C)(C)C)[C@H]3COC(=O)[C@H]23)OCO4)cc(OC)c1OC |  |  |  |  |  |  |  |  |  |  |  |  |  |  |  |  |  |  |  | MIC [8]: 1 µM (≈ 0.529 µg/mL); MIC [9]: 0.1 µM (≈ 0.0529 µg/mL); ED100 [10]: 10 µM; ED100 [11]: 1000 nM; ED25 [18]: 6000 nM; MIC [19]: 3 µM (≈ 1.59 µg/mL)
COc1cc([C@@H]2c3cc4c(cc3[C@@H](Nc3ccc(F)cc3)[C@H]3COC(=O)[C@H]23)OCO4)cc(OC)c1O |  |  |  |  |  |  |  | 650 nM |  |  |  |  |  |  | 251 nM | 316 nM | 251 nM |  |  | 
COc1cc([C@@H]2c3cc4c(cc3[C@@H](O)[C@H]3COC(=O)[C@]23F)OCO4)cc(OC)c1O | 0% | 34.3% | 78.1% | 0% | 10.6% | 39% | >5000 nM | > 5000 nM | 0% | 25.6% | 64% | 0% | 21.8% | 53.8% |  |  |  | 8200 nM | < 1.6 | 
COc1cc([C@@H]2c3cc4c(cc3[C@@H](Nc3ccc(F)cc3)[C@H]3COC(=O)[C@]23F)OCO4)cc(OC)c1O | 16.1% | 26.2% | 61.4% | 10.3% | 15.3% | 44.3% | 4470 nM | 970 nM | 7.5% | 10.1% | 70.9% | 13.2% | 20% | 61.2% | 2000 nM | > 10000 nM | 2000 nM | 6100 nM | 6.2 | 
COc1cc([C@@H]2c3cc4c(cc3[C@@H](Nc3ccc(C#N)cc3)[C@H]3COC(=O)[C@H]23)OCO4)cc(OC)c1O |  |  |  |  |  |  |  | 620 nM |  |  |  |  |  |  |  |  |  |  |  | 
COc1cc([C@@H]2c3cc4c(cc3[C@@H](O[C@@H]3O[C@@H]5CO[C@@H](C)O[C@H]5[C@H](O)[C@H]3O)[C@H]3COC(=O)[C@H]23)OCO4)cc(OC)c1O [ETOPOSIDE] |  |  |  |  |  |  |  | 1030 nM |  |  |  |  |  |  | 6310 nM | 6310 nM | 200 nM |  | 8.4 | ED50 [25]: 8640 nM
